Test results taken from ChEMBL document CHEMBL1127395, “Synthesis and antimicrobial activity of novel 3-[(aminopyrimidiniumyl)thio]methyl cephalosporins” (1994).
In brackets after ≈: the same amount, converted by molar mass.

How the values were obtained:
[1] = tested on: Citrobacter freundii; test: In vitro minimum inhibitory concentration for Citrobacter freundii (ATCC-8090) by agar dilution method; assay type: functional
In short: (§1)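 Two-fold serial dilutions of each compound dispersed in Mueller-Hinton agar; plates spot-inoculated with 2 μL of standard test strain at 10^7 CFU/mL, incubated 37 °C for 20 h; MIC read as lowest concentration inhibiting growth.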

[2] = tested on: Enterobacter cloacae; test: In vitro minimum inhibitory concentration for Enterobacter cloacae (ATCC-27508) by agar dilution method; assay type: functional; in short: as §1
[3] = tested on: Klebsiella aerogenes; test: In vitro minimum inhibitory concentration for Enterobacter aerogenes (ATCC-29751) by agar dilution method; assay type: functional; in short: as §1
[4] = tested on: Klebsiella pneumoniae; test: In vitro minimum inhibitory concentration for Klebsiella pneumoniae (ATCC-10031) by agar dilution method; assay type: functional
[5] = tested on: Pseudomonas aeruginosa; test: In vitro minimum inhibitory concentration for Pseudomonas aeruginosa (ATCC-27853) by agar dilution method; assay type: functional; in short: as §1
[6] = tested on: Proteus vulgaris; test: In vitro minimum inhibitory concentration for Proteus vulgaris (ATCC-6059) by agar dilution method; assay type: functional; in short: as §1
[7] = tested on: Salmonella typhimurium; test: In vitro minimum inhibitory concentration for Salmonella Typhimurium (ATCC-14028) by agar dilution method; assay type: functional, Salmonella enterica subsp. enterica serovar Typhimurium; in short: as §1
[8] = tested on: Serratia marcescens; test: In vitro minimum inhibitory concentration for Serratia marcescens (ATCC-27117) by agar dilution method; assay type: functional; in short: as §1
[9] = tested on: Staphylococcus epidermidis; test: In vitro minimum inhibitory concentration for Staphylococcus epidermidis (ATCC-12228) by agar dilution method; assay type: functional; in short: as §1
[10] = tested on: Staphylococcus aureus; test: In vitro minimum inhibitory concentration for Staphylococcus aureus (ATCC 6538p) by agar dilution method; assay type: functional; in short: as §1
[11] = tested on: Escherichia coli; test: In vitro minimum inhibitory concentration for Escherichia coli (ATCC-10536) by agar dilution method; assay type: functional; in short: as §1
[12] = tested on: Pseudomonas aeruginosa; test: In vitro minimum inhibitory concentration for Pseudomonas aeruginosa (ATCC 10145) by agar dilution method; assay type: functional; in short: as §1
[13] = Citrobacter freundii, read-out: MIC
[14] = Enterobacter cloacae, read-out: MIC
[15] = Klebsiella aerogenes, read-out: MIC
[16] = Klebsiella pneumoniae, read-out: MIC
[17] = Pseudomonas aeruginosa, read-out: MIC
[18] = Proteus vulgaris, read-out: MIC
[19] = Salmonella enterica, read-out: MIC
[20] = Serratia marcescens, read-out: MIC
[21] = Staphylococcus epidermidis, read-out: MIC
[22] = Staphylococcus aureus, ATCC 6538p, read-out: MIC
[23] = Escherichia coli, read-out: MIC

Row | MIC [1, 13] [µg/mL] | MIC [2, 14] [µg/mL] | MIC [3, 15] [µg/mL] | MIC [4, 16] [µg/mL] | MIC [5, 17] [µg/mL] | MIC [6, 18] [µg/mL] | MIC [7, 19] [µg/mL] | MIC [8, 20] [µg/mL] | MIC [9, 21] [µg/mL] | MIC [10, 22] [µg/mL] | MIC [11, 23] [µg/mL] | MIC [12] [µg/mL] | SMILES | also measured
1 | 4 (≈ 6.39 µM) | 1 (≈ 1.6 µM) | 16 (≈ 25.6 µM) | 2 (≈ 3.2 µM) | 16 (≈ 25.6 µM) | 0.5 (≈ 0.799 µM) | 16 (≈ 25.6 µM) | 16 (≈ 25.6 µM) | > 128 | > 128 | 4 (≈ 6.39 µM) | 32 (≈ 51.1 µM) | C[n+]1c(O)cc(O)nc1SCC1=C(C(=O)[O-])N2C(=O)C(NC(=O)/C(=N\OC(C)(C)C(=O)O)c3cnc(N)s3)C2SC1 (stereo unspecified) | –
2 | 1 (≈ 1.73 µM) | 0.5 (≈ 0.863 µM) | 16 (≈ 27.6 µM) | 0.5 (≈ 0.863 µM) | 16 (≈ 27.6 µM) | 0.063 (≈ 0.109 µM) | 2 (≈ 3.45 µM) | 2 (≈ 3.45 µM) | 8 (≈ 13.8 µM) | 16 (≈ 27.6 µM) | 1 (≈ 1.73 µM) | 32 (≈ 55.2 µM) | CC(C)(O/N=C(\C(=O)NC1C(=O)N2C(C(=O)O)=C(CSc3ncccn3)CSC12)c1cnc(N)s1)C(=O)O (stereo unspecified) | –
3 | 1 (≈ 1.64 µM) | 0.25 (≈ 0.41 µM) | 2 (≈ 3.28 µM) | 0.25 (≈ 0.41 µM) | 2 (≈ 3.28 µM) | 0.031 (≈ 0.0508 µM) | 0.5 (≈ 0.82 µM) | 0.5 (≈ 0.82 µM) | 8 (≈ 13.1 µM) | 32 (≈ 52.5 µM) | 0.25 (≈ 0.41 µM) | 4 (≈ 6.56 µM) | CC(C)(O/N=C(\C(=O)NC1C(=O)N2C(C(=O)O)=C(CSc3nc(N)cc(N)n3)CSC12)c1cnc(N)s1)C(=O)O (stereo unspecified) | –
4 | 0.13 (≈ 0.2 µM) | 0.03 (≈ 0.0462 µM) | 2 (≈ 3.08 µM) | 0.06 (≈ 0.0923 µM) | 2 (≈ 3.08 µM) | 0.13 (≈ 0.2 µM) | 0.5 (≈ 0.77 µM) | 0.25 (≈ 0.385 µM) | 2 (≈ 3.08 µM) | 4 (≈ 6.16 µM) | 0.13 (≈ 0.2 µM) | 4 (≈ 6.16 µM) | CC(C)(O/N=C(\C(=O)NC1C(=O)N2C(C(=O)[O-])=C(CSc3nc(N)cc(N)[n+]3C3CC3)CSC12)c1cnc(N)s1)C(=O)O (stereo unspecified) | –
5 | 0.5 (≈ 0.823 µM) | 0.5 (≈ 0.823 µM) | 8 (≈ 13.2 µM) | 0.5 (≈ 0.823 µM) | 32 (≈ 52.7 µM) | 0.25 (≈ 0.411 µM) | 4 (≈ 6.58 µM) | 2 (≈ 3.29 µM) | 8 (≈ 13.2 µM) | 32 (≈ 52.7 µM) | 0.5 (≈ 0.823 µM) | 64 (≈ 105 µM) | Cc1cc(C)nc(SCC2=C(C(=O)O)N3C(=O)C(NC(=O)/C(=N\OC(C)(C)C(=O)O)c4cnc(N)s4)C3SC2)n1 (stereo unspecified) | –
6 | 0.06 (≈ 0.0907 µM) | 0.02 (≈ 0.0302 µM) | 2 (≈ 3.02 µM) | 0.06 (≈ 0.0907 µM) | 2 (≈ 3.02 µM) | 0.06 (≈ 0.0907 µM) | 0.13 (≈ 0.196 µM) | 0.13 (≈ 0.196 µM) | 2 (≈ 3.02 µM) | 4 (≈ 6.04 µM) | 0.06 (≈ 0.0907 µM) | 4 (≈ 6.04 µM) | CCn1cc[n+]2c(SCC3=C(C(=O)[O-])N4C(=O)C(NC(=O)/C(=N\OC(C)(C)C(=O)O)c5cnc(N)s5)C4SC3)nc(N)cc12 (stereo unspecified) | –
7 | 0.13 (≈ 0.2 µM) | 0.03 (≈ 0.0462 µM) | 2 (≈ 3.08 µM) | 0.06 (≈ 0.0923 µM) | 2 (≈ 3.08 µM) | 0.06 (≈ 0.0923 µM) | 0.25 (≈ 0.385 µM) | 0.13 (≈ 0.2 µM) | 2 (≈ 3.08 µM) | 4 (≈ 6.16 µM) | 0.13 (≈ 0.2 µM) | 2 (≈ 3.08 µM) | C/C=C/[n+]1c(N)cc(N)nc1SCC1=C(C(=O)[O-])N2C(=O)C(NC(=O)/C(=N\OC(C)(C)C(=O)O)c3cnc(N)s3)C2SC1 (stereo unspecified) | –
8 | – | – | – | – | – | – | – | – | – | – | – | – | C[n+]1c(N)cc(N)nc1SCC1=C(C(=O)[O-])N2C(=O)C(NC(=O)/C(=N\OC(C)(C)C(=O)O)c3cnc(N)s3)C2SC1 (stereo in doubt; 23) | MIC [1]: 0.13 µg/mL (≈ 0.208 µM); MIC [2]: 0.06 µg/mL (≈ 0.0962 µM); MIC [3]: 2 µg/mL (≈ 3.21 µM); MIC [4]: 0.06 µg/mL (≈ 0.0962 µM); MIC [5]: 2 µg/mL (≈ 3.21 µM); MIC [6]: 0.06 µg/mL (≈ 0.0962 µM); MIC [7]: 0.25 µg/mL (≈ 0.401 µM); MIC [8]: 0.13 µg/mL (≈ 0.208 µM); MIC [9]: 2 µg/mL (≈ 3.21 µM); MIC [10]: 4 µg/mL (≈ 6.41 µM); MIC [11]: 0.06 µg/mL (≈ 0.0962 µM)
9 | 0.13 (≈ 0.2 µM) | 0.02 (≈ 0.0308 µM) | 1 (≈ 1.54 µM) | 0.06 (≈ 0.0925 µM) | 2 (≈ 3.08 µM) | 0.06 (≈ 0.0925 µM) | 0.25 (≈ 0.385 µM) | 0.25 (≈ 0.385 µM) | 1 (≈ 1.54 µM) | 8 (≈ 12.3 µM) | 0.06 (≈ 0.0925 µM) | 4 (≈ 6.17 µM) | Cn1cn[n+]2c(SCC3=C(C(=O)[O-])N4C(=O)C(NC(=O)/C(=N\OC(C)(C)C(=O)O)c5cnc(N)s5)C4SC3)nc(N)cc12 (stereo unspecified) | –
10 | 8 (≈ 13.1 µM) | 1 (≈ 1.63 µM) | 32 (≈ 52.3 µM) | 2 (≈ 3.27 µM) | 32 (≈ 52.3 µM) | 0.25 (≈ 0.409 µM) | 8 (≈ 13.1 µM) | 4 (≈ 6.54 µM) | > 128 | > 128 | 4 (≈ 6.54 µM) | 32 (≈ 52.3 µM) | CC(C)(O/N=C(\C(=O)NC1C(=O)N2C(C(=O)O)=C(CSc3nc(O)cc(O)n3)CSC12)c1cnc(N)s1)C(=O)O (stereo unspecified) | –
11 | 0.5 (≈ 0.783 µM) | 0.13 (≈ 0.204 µM) | 16 (≈ 25.1 µM) | 0.25 (≈ 0.391 µM) | 8 (≈ 12.5 µM) | 0.03 (≈ 0.047 µM) | 1 (≈ 1.57 µM) | 1 (≈ 1.57 µM) | 16 (≈ 25.1 µM) | 32 (≈ 50.1 µM) | 0.5 (≈ 0.783 µM) | 8 (≈ 12.5 µM) | CN[n+]1c(N)cc(N)nc1SCC1=C(C(=O)[O-])N2C(=O)C(NC(=O)/C(=N\OC(C)(C)C(=O)O)c3cnc(N)s3)C2SC1 (stereo unspecified) | –
